Source: ChEMBL document CHEMBL4325828, “The Design, Synthesis, and Characterizations of Spore Germination Inhibitors Effective against an Epidemic Strain of Clostridium difficile” (J Med Chem, 2018)

Experiments:
Clostridioides difficile [1] = test: Antibacterial activity against Clostridium difficile R20291 assessed as inhibition of spore germination by measuring heat activated spore germination levels at 125 uM in presence of 6 mM taurocholate and 12 mM glycine measured every minute for 2 hrs by standard optical density assay relative to control; assay type: functional; parameters: scale not given: the % may be the effect or the level left
Summary of the method: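 R20291 spores were screened at a single 125 µM concentration, with germination followed as the fall in absorbance at 580 nm. Compounds not soluble at 125 µM by visual inspection were discarded. Inhibition is relative to untreated spore samples.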

Clostridioides difficile [2] = test: Antibacterial activity against Clostridium difficile R20291 assessed as inhibition of spore germination in presence of 6 mM taurocholate and 12 mM glycine measured every minute for 2 hrs by standard optical density assay; assay type: functional, organism-based
Summary of the method: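 IC50 was determined on R20291 spores across a range of compound concentrations in sodium phosphate medium with 6 mM taurocholate and 12 mM glycine. Germination was read as the decrease in absorbance at 580 nm.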

Clostridioides difficile [3] = test: Potency index, ratio of IC50 for chenodeoxycholate to IC50 for test compound for inhibition of spore germination in Clostridium difficile R20291 in presence of 6 mM taurocholate and 12 mM glycine measured every minute for 2 hrs by standard optical density assay; assay type: functional
Clostridioides difficile [4] = test: Antibacterial activity against Clostridium difficile R20291 assessed as inhibition of spore germination in complex BHIS media containing 6 mM taurocholate measured every minute for 2 hrs by standard optical density assay; assay type: functional, organism-based
Summary of the method: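 IC50 was determined on R20291 spores across multiple compound concentrations in complex BHIS medium supplemented with 6 mM taurocholate. Germination was monitored as the decline in absorbance at 580 nm.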

SMILES: C[C@H](CCC(=O)Nc1cccc(F)c1)[C@H]1CC[C@H]2[C@@H]3[C@H](O)C[C@@H]4C[C@H](O)CC[C@]4(C)[C@H]3C[C@H](O)[C@]12C
- Activity (Clostridioides difficile [1]): 8%
- IC50 (Clostridioides difficile [2]): 16 µM

SMILES: C[C@H](CCC(=O)NCC1CC1)[C@H]1CC[C@H]2[C@@H]3[C@H](O)C[C@@H]4C[C@H](O)CC[C@]4(C)[C@H]3C[C@H](O)[C@]12C
- Activity (Clostridioides difficile [1]): 15%
- IC50 (Clostridioides difficile [2]): 24.3 µM

SMILES: C[C@H](CCC(=O)NCc1ccccc1[N+](=O)[O-])[C@H]1CC[C@H]2[C@@H]3[C@H](O)C[C@@H]4C[C@H](O)CC[C@]4(C)[C@H]3C[C@H](O)[C@]12C
- Activity (Clostridioides difficile [1]): 113%
- IC50 (Clostridioides difficile [2]): 225 µM

SMILES: CC(C)CNC(=O)CC[C@@H](C)[C@H]1CC[C@H]2[C@@H]3[C@H](O)C[C@@H]4C[C@H](O)CC[C@]4(C)[C@H]3C[C@H](O)[C@]12C
- Activity (Clostridioides difficile [1]): 62%
- IC50 (Clostridioides difficile [2]): 154 µM

SMILES: Cc1ccc(F)cc1NC(=O)CC[C@@H](C)[C@H]1CC[C@H]2[C@@H]3[C@H](O)C[C@@H]4C[C@H](O)CC[C@]4(C)[C@H]3C[C@H](O)[C@]12C
- Activity (Clostridioides difficile [1]): 9%
- IC50 (Clostridioides difficile [2]): 14 µM

SMILES: Cc1cc(F)ccc1NC(=O)CC[C@@H](C)[C@H]1CC[C@H]2[C@@H]3[C@H](O)C[C@@H]4C[C@H](O)CC[C@]4(C)[C@H]3C[C@H](O)[C@]12C
- Activity (Clostridioides difficile [1]): 37%
- IC50 (Clostridioides difficile [2]): 24 µM

SMILES: COc1ccccc1NC(=O)CC[C@@H](C)[C@H]1CC[C@H]2[C@@H]3[C@H](O)C[C@@H]4C[C@H](O)CC[C@]4(C)[C@H]3C[C@H](O)[C@]12C
- Activity (Clostridioides difficile [1]): 8%
- IC50 (Clostridioides difficile [2]): 9.8 µM

SMILES: C[C@H](CCC(=O)Nc1cccc(N)c1)[C@H]1CC[C@H]2[C@@H]3[C@H](O)C[C@@H]4C[C@H](O)CC[C@]4(C)[C@H]3C[C@H](O)[C@]12C.Cl
- Activity (Clostridioides difficile [1]): 59%
- IC50 (Clostridioides difficile [2]): 32 µM

SMILES: C[C@H](CCC(=O)NC1CC1)[C@H]1CC[C@H]2[C@@H]3[C@H](O)C[C@@H]4C[C@H](O)CC[C@]4(C)[C@H]3C[C@H](O)[C@]12C
- Activity (Clostridioides difficile [1]): 6%
- IC50 (Clostridioides difficile [2]): 25 µM

SMILES: C[C@H](CCC(=O)Nc1ccccc1)[C@H]1CC[C@H]2[C@@H]3[C@H](O)C[C@@H]4C[C@H](O)CC[C@]4(C)[C@H]3C[C@H](O)[C@]12C
- Ratio IC50 (Clostridioides difficile [3]): >225
- IC50 (Clostridioides difficile [4]): 1.8 µM
- Activity (Clostridioides difficile [1]): 3%
- IC50 (Clostridioides difficile [2]): 1.8 µM

SMILES: C#CCNC(=O)CC[C@@H](C)[C@H]1CC[C@H]2[C@@H]3[C@H](O)C[C@@H]4C[C@H](O)CC[C@]4(C)[C@H]3C[C@H](O)[C@]12C
- Activity (Clostridioides difficile [1]): 59%
- IC50 (Clostridioides difficile [2]): 137 µM

SMILES: C[C@H](CCC(=O)Nc1ccncc1)[C@H]1CC[C@H]2[C@@H]3[C@H](O)C[C@@H]4C[C@H](O)CC[C@]4(C)[C@H]3C[C@H](O)[C@]12C
- Activity (Clostridioides difficile [1]): 17%
- IC50 (Clostridioides difficile [2]): 30.1 µM
